Holding throughout (assay type): functional
For assay [1], the system named is Proteus mirabilis. Briefly: Minimum inhibitory dilution of medicated rat urine tested in vitro for antibacterial activity against Proteus mirabilis; Equal to 1:192.
The test system of assay [2] is Staphylococcus aureus. Nature of the assay: In vitro minimum inhibitory concentration against Staphylococcus aureus. Summed up:
(§1)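 Compounds were dissolved in water, or in water with the minimum DMSO needed to keep them in solution, and tested by an established dilution method. A ">" prefix means the DMSO solvent blank was inhibitory at that level.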

The subject of assay [3] is Staphylococcus aureus. Nature of the assay: Minimum inhibitory dilution of medicated rat urine tested in vitro for antibacterial activity against Staphylococcus aureus; Equal to 1:128.
The subject of assay [4] is Proteus mirabilis. Nature of the assay: In vitro minimum inhibitory concentration against Proteus mirabilis. The method in brief: as §1
In assay [5] the test system is Mus musculus. Nature of the assay: Antitubercular activity (12.5 mg/kg) in the 31-day murine mice model. Summed up: (§2)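 Female Swiss mice (14–16 g), 10 per treated group and 20 infected controls, were infected i.v. with 0.1 mL of a 2 mg/mL M. tuberculosis H37Rv suspension. Oral dosing was in 0.5 mL 1.0% gum tragacanth, starting day 3 post-infection, twice daily, 5 days/week for 4 weeks. Percent survival was recorded at day 31; active meant survival consistently >80%.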

In assay [6] the test system is Mus musculus. Briefly: Antitubercular activity (6.25 mg/kg) in the 31-day murine mice model. Summed up: as §2
Assay [7] concerns Proteus mirabilis. Briefly: Minimum inhibitory dilution of medicated rat urine tested in vitro for antibacterial activity against Proteus mirabilis; Equals to 1:16.
The test system of assay [8] is Staphylococcus aureus. Briefly: Minimum inhibitory dilution of medicated rat urine tested in vitro for antibacterial activity against Staphylococcus aureus; Equal to 1:64.
The test system of assay [9] is Mus musculus. Briefly: Antitubercular activity (3.1 mg/kg) in the 31-day murine mice model. Summed up: as §2
For assay [10], the system named is Staphylococcus aureus. Nature of the assay: Minimum inhibitory dilution of medicated rat urine tested in vitro for antibacterial activity against Staphylococcus aureus; Equal to 1:8.
Assay [11] relates to Proteus mirabilis. Nature of the assay: Minimum inhibitory dilution of medicated rat urine tested in vitro for antibacterial activity against Proteus mirabilis; Equal to 1:32.
Assay [12] concerns Mus musculus. Briefly: Antitubercular activity (25 mg/kg) in the 31-day murine model. Summed up: as §2
Assay [13] relates to Mus musculus. Nature of the assay: Antitubercular activity (100 mg/kg) in the 31-day murine model. Summed up:
as §2

Assay [14] concerns Mus musculus. Briefly: Antitubercular activity (50 mg/kg) in the 31-day murine model. Summed up: as §2
The subject of assay [15] is Mus musculus. Briefly: Antitubercular activity (12.5 mg/kg) in the 31-day murine model. Summed up:
as §2

Setting [16] is: Staphylococcus aureus, read-out: MIC.
Where [17] appears, read: Proteus mirabilis, read-out: MIC.

Converted amounts (≈) assume the structure as drawn. Bounds are passed on as bounds.

As usually defined, the MIC is the least concentration at which growth counts as inhibited. Regarding `c1ccc(Nn2cccc2)cc1`, the MID in the assay on Proteus mirabilis [1] is recorded as 0.005208; in the assay with Staphylococcus aureus [3], 0.00781. For the same compound, the minimal inhibitory concentration (MIC) was 250 µg/mL (≈ 1580 µM) in the assay on Staphylococcus aureus [2] (setting [16]) and above 125 µg/mL with Proteus mirabilis [4] (setting [17]).

In the case of `Oc1ccc(Nn2cccc2)cc1`, the Survival was found to be 100% in the assay on Mus musculus [5], 100% in the assay on Mus musculus [6] and 0% in the assay on Mus musculus [9]. Moreover, the values for the MID with Proteus mirabilis [7] and in the assay on Staphylococcus aureus [8] were 0.0625 and 0.01562, respectively. The MIC in the assay with Staphylococcus aureus [2] (setting [16]) is at most 7.8 µg/mL; in the assay with Proteus mirabilis [4] (setting [17]) it was 31.3 µg/mL (≈ 180 µM).

Regarding `C1=CC(=Nn2cccc2)C=CC1=Nn1cccc1` [AZAROLE], the figures for the Survival in the assay on Mus musculus [5], with Mus musculus [6] and with Mus musculus [9] were 80%, 100% and 70%, respectively. The figures for the MIC in the assay on Staphylococcus aureus [2] and in the assay with Proteus mirabilis [4] were above 62.5 µg/mL and above 125 µg/mL, respectively. Besides, the MID in the assay with Staphylococcus aureus [10] is 0.125; with Proteus mirabilis [11], 0.03125.

Take `CC[C@@H](CO)NCCN[C@@H](CC)CO` [ETHAMBUTOL]: the Survival stood at 30% in the assay with Mus musculus [12], 100% in the assay on Mus musculus [13], 90% in the assay with Mus musculus [14] and 0% with Mus musculus [15].

For the origin of these results see ChEMBL document CHEMBL1121743, “Synthesis and antibacterial activity of 1-(arylamino)-1H-pyrroles and 4-(1H-pyrrol-1-ylimino)-2,5-cyclohexadienes” (1981).
